Results published in ChEMBL document CHEMBL1140839, “Carbamate-appended N-alkylsulfonamides as inhibitors of gamma-secretase” (Bioorg Med Chem Lett, 2008).
Activity calls are given as the source filed them. The calls are words filed in the database; no cut-off is given here.

How the values were obtained:
Gamma-secretase = assay: Inhibition of gamma secretase in human H4 cells assessed as reduction in amyloid beta40 level by ELISA; type: cell-based
How it was run: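 Cells were plated and allowed to attach, then the medium was replaced with Ultraculture containing compound at 1% final DMSO. After overnight incubation, Aβ40 in the conditioned medium was measured by sandwich ELISA (C-terminal Aβ40-specific capture antibody, HRP-labelled N-terminal Aβ antibody for detection). IC50 values are means of two experiments, each with 12 concentrations; intra-assay variance was <10%.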

Mus musculus = assay: Reduction in amyloid beta level in Tg2576 mouse brain at 200 umol/kg, po after 3 hrs; type: functional; parameters: scale not given: the % may be the effect or the level left
How it was run: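 Tg2576 (βAPP-Swedish) transgenic mice received one oral dose of 200 μmol/kg. Brain Aβ was measured 3 h later and expressed as % reduction.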

[1] = Drug level in Tg2576 mouse plasma at 200 umol/kg, po after 3 hrs; type: ADME, organism-based; details: read-out: Drug uptake
How it was run: (§1)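 Tg2576 (βAPP-Swedish) transgenic mice received one oral dose of 200 μmol/kg. Plasma and brain drug concentrations (nM) were measured 3 h after dosing and reported as mean ± error.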

[2] = Drug level in Tg2576 mouse brain at 200 umol/kg, po after 3 hrs; type: ADME, organism-based; details: read-out: Drug uptake; how it was run: as §1

| SMILES | IC50 (Gamma-secretase) [nM] | also measured |
| --- | --- | --- |
| CCNC(=O)OC[C@@H](C)N(c1cc(Cl)ccc1CO)S(=O)(=O)c1ccc(Cl)cc1 | 10 |  |
| C[C@H](COC(=O)NC1CCCCC1)N(c1cc(Cl)ccc1CO)S(=O)(=O)c1ccc(Cl)cc1 | 5.6 |  |
| CNC(=O)OC[C@@H](C)N(c1cc(Cl)ccc1CO)S(=O)(=O)c1ccc(Cl)cc1 | 15 |  |
| C[C@H](COC(=O)NC(C)(C)C)N(c1cc(Cl)ccc1CO)S(=O)(=O)c1ccc(Cl)cc1 | 12 |  |
| C[C@H](CCCN(C)S(C)(=O)=O)N(c1cc(Cl)ccc1CO)S(=O)(=O)c1ccc(Cl)cc1 |  | Activity (Mus musculus): 27% |
| CC(C)NC(=O)OC[C@@H](C)N(c1cc(Cl)ccc1CO)S(=O)(=O)c1ccc(Cl)cc1 | 12 |  |
| CC(C)N(CCCn1ccnc1)C(=O)OC[C@@H](C)N(c1cc(Cl)ccc1CO)S(=O)(=O)c1ccc(Cl)cc1 | 19 |  |
| C[C@H](CCCn1cnnn1)N(c1cc(Cl)ccc1CO)S(=O)(=O)c1ccc(Cl)cc1 |  | Activity (Mus musculus): 41% |
| CCCNC(=O)OC[C@@H](C)N(c1cc(Cl)ccc1CO)S(=O)(=O)c1ccc(Cl)cc1 | 10 |  |
| CCC(C)NC(=O)OC[C@@H](C)N(c1cc(Cl)ccc1CO)S(=O)(=O)c1ccc(Cl)cc1 (stereo partly drawn) | 15 |  |
| CCN(CC)C(=O)OC[C@@H](C)N(c1cc(Cl)ccc1CO)S(=O)(=O)c1ccc(Cl)cc1 | 18 |  |
| C[C@H](CCOC(=O)NCCCn1ccnc1)N(c1cc(Cl)ccc1CO)S(=O)(=O)c1ccc(Cl)cc1 | 7.7 |  |

Further lines, with some results ahead:

| IC50 (Gamma-secretase) [nM] | SMILES | also measured |
| --- | --- | --- |
| 0.27 | CCN(CCCn1ccnc1)C(=O)OC[C@@H](C)N(c1cc(Cl)ccc1Cl)S(=O)(=O)c1ccc(Cl)cc1 | Activity (Mus musculus): 50%; concentration at 3 h [1]: 98.9 µM; concentration at 3 h [2]: 41.2 µM |
| 2.3 | C[C@H](COC(=O)NCCCn1ccnc1)N(c1cc(Cl)ccc1CO)S(=O)(=O)c1ccc(Cl)cc1 |  |
| 4 | C[C@H](CCOC(=O)NCCn1ccnc1)N(c1cc(Cl)ccc1CO)S(=O)(=O)c1ccc(Cl)cc1 |  |
| 0.48 | C[C@H](COC(=O)N(C)CCCn1ccnc1)N(c1cc(Cl)ccc1Cl)S(=O)(=O)c1ccc(Cl)cc1 |  |
| 0.06 | CCN(CCCn1ccnc1)C(=O)OC[C@@H](C)N(c1cc(Cl)ccc1CO)S(=O)(=O)c1ccc(Cl)cc1 | Activity (Mus musculus): 15%; concentration at 3 h [1]: 0.73 µM; concentration at 3 h [2]: 0.227 µM |
| 0.06 | C[C@H](COC(=O)N(CCCn1ccnc1)CC1CC1)N(c1cc(Cl)ccc1CO)S(=O)(=O)c1ccc(Cl)cc1 | Activity (Mus musculus): inactive; concentration at 3 h [1]: 6.83 µM; concentration at 3 h [2]: 0.859 µM |
| 0.66 | C[C@H](COC(=O)NCCCn1ccnc1)N(c1cc(Cl)ccc1F)S(=O)(=O)c1ccc(Cl)cc1 |  |
| 1.8 | C[C@H](COC(=O)N1CCCC1)N(c1cc(Cl)ccc1CO)S(=O)(=O)c1ccc(Cl)cc1 |  |
| 2.1 | C[C@H](COC(=O)NCCCn1ncnn1)N(c1cc(Cl)ccc1CO)S(=O)(=O)c1ccc(Cl)cc1 |  |
| 0.41 | C[C@H](COC(=O)NCCCn1ccnc1)N(c1cc(Cl)ccc1Cl)S(=O)(=O)c1ccc(Cl)cc1 |  |
| 0.93 | C[C@H](COC(=O)NCCn1ccnc1)N(c1cc(Cl)ccc1CO)S(=O)(=O)c1ccc(Cl)cc1 |  |
| 1.2 | C[C@H](COC(=O)NCCCn1ccnc1)N(c1cc(F)ccc1F)S(=O)(=O)c1ccc(Cl)cc1 |  |
